Experimental data taken from ChEMBL document CHEMBL5376022, “Design, synthesis and biological evaluation of novel pyrimidine derivatives as bone anabolic agents promoting osteogenesis via the BMP2/SMAD1 signaling pathway” (RSC Med Chem, 2024).
Activity calls are given as the source filed them. No cut-off for these calls is given here.

Legend:
Calvarial osteoblast [1] = test: Induction of osteogenesis in BALB/c mouse calvarial osteoblast cells using PNPP as substrate assessed as increase in ALP activity at 0.001 to 1000 nM measured after 48 hrs by spectrophotometry; assay type: functional, cell-based; details: Calvaria, dose 0.001-1000 nM
Method in brief: (§1)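 Neonatal BALB/c calvarial osteoblasts, 2 × 10³ cells per well, adhered 24 h, then exposed to compounds (1 pM to 1 μM range) in osteoblast differentiation medium for 48 h. Cells frozen overnight at −80 or −20 °C, thawed at 37 °C to expose ectoenzyme; p-nitrophenyl phosphate added and ALP activity read at 405 nm. Untreated cells as control.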

Calvarial osteoblast [2] = test: Cytotoxicity in BALB/c mouse calvarial osteoblast cells at 0.001 to 1000 nM incubated for 48 hrs by MTT assay; assay type: toxicity, cell-based, Calvaria; details: 1 µM, dose 0.001-1000 nM
Method in brief: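 Primary calvarial osteoblasts from 1–2 day old BALB/c pups (collagenase/dispase digests, α-MEM with 10% FBS) seeded at 2 × 10³ per well. MTT added for 4 h at 37 °C, formazan dissolved in DMSO, absorbance read at 570 nm.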

Calvarial osteoblast [3] = test: Induction of cell proliferation of BALB/c mouse calvarial osteoblast cells at 0.001 nM incubated for 48 hrs by MTT assay relative to control; assay type: functional, Calvaria
Method in brief: (§2)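 Primary calvarial osteoblasts from 1–2-day-old neonatal BALB/c pups, released by dispase/collagenase digestion and grown in α-MEM with 10% FBS. Seeded at 2 × 10³ cells per well, treated after 24 h for 48 h in α-MEM with 5% FBS, 10 mM β-glycerophosphate and 50 μg mL⁻¹ ascorbic acid. MTT added for 4 h at 37 °C, formazan dissolved in DMSO, absorbance read at 570 nm versus untreated cells.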

Calvarial osteoblast [4] = test: Induction of cell proliferation of BALB/c mouse calvarial osteoblast cells at 0.1 nM incubated for 48 hrs by MTT assay relative to control; assay type: functional, Calvaria; method in brief: as §2
[5] = Induction of osteogenesis in BALB/c mouse MSC cells assessed as increase in mineral nodule formation at 0.1 nM treated for 21 days with compound refreshment for every 48 hrs by Alizarin red S staining based analysis relative to control; assay type: functional; details: time 21 day
Method in brief: (§3)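 Bone marrow cells were flushed from the long bones of 6–8-week-old BALB/c mice and seeded at 2 × 10⁶ per well. Medium: 10% FBS, 100 nM dexamethasone, 50 μg mL⁻¹ ascorbic acid and 10 mM β-glycerophosphate. Compound and medium were renewed every 48 h for 21 days. Cells were fixed in 4% paraformaldehyde and stained with Alizarin red (pH 4.2). Stain was eluted with 10% cetylpyridinium chloride for 1 h and read at 595 nm versus control.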

[6] = Induction of osteogenesis in BALB/c mouse MSC cells assessed as increase in mineral nodule formation at 0.001 nM treated for 21 days with compound refreshment for every 48 hrs by Alizarin red S staining based analysis relative to control; assay type: functional; details: time 21 day; method in brief: as §3
Calvarial osteoblast [7] = test: Induction of osteogenesis in BALB/c mouse calvarial osteoblast cells assessed as increase in RUNX mRNA level at 1 to 100 pM by qPCR analysis; assay type: functional, cell-based; details: Calvaria, dose 1-100 pM
Method in brief: (§4)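 BALB/c calvarial osteoblasts treated at 1 pM and 100 pM; RNA isolated, cDNA synthesized and RUNX2 and type 1 col transcripts measured by PCR.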

Calvarial osteoblast [8] = test: Induction of osteogenesis in BALB/c mouse calvarial osteoblast cells assessed as increase in type-1 col mRNA level at 1 to 100 pM by qPCR analysis; assay type: functional, cell-based; details: Calvaria, dose 1-100 pM; method in brief: as §4
Calvarial osteoblast [9] = test: Induction of osteogenesis in BALB/c mouse calvarial osteoblast cells assessed as increase in BMP2 level at 1 to 100 pM incubated for 48 hrs by Western blot analysis; assay type: functional, cell-based; details: Calvaria, dose 1-100 pM
Method in brief: (§5)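 Calvarial osteoblasts seeded at 10⁶ per well, treated after 24 h at 1 pM and 100 pM for 48 h. Lysed with protease and phosphatase inhibitors, protein by BCA; 30 μg resolved by SDS-PAGE, PVDF transfer, 5% BSA block. Primary antibodies to BMP2, SMAD1, phospho-SMAD1, RUNX2, type I col (1:1000) overnight at 4 °C; β-actin loading control; HRP chemiluminescence and densitometry.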

Calvarial osteoblast [10] = test: Induction of osteogenesis in BALB/c mouse calvarial osteoblast cells assessed as increase in SMAD1 level at 1 to 100 pM incubated for 48 hrs by Western blot analysis; assay type: functional, cell-based; details: Calvaria, dose 1-100 pM; method in brief: as §5
Calvarial osteoblast [11] = test: Induction of osteogenesis in BALB/c mouse calvarial osteoblast cells assessed as increase in phosphorylated SMAD1 level at 1 to 100 pM incubated for 48 hrs by Western blot analysis; assay type: functional, cell-based; details: Calvaria, dose 1-100 pM; method in brief: as §5
Calvarial osteoblast [12] = test: Induction of osteogenesis in BALB/c mouse calvarial osteoblast cells assessed as increase in RUNX2 level at 1 to 100 pM incubated for 48 hrs by Western blot analysis; assay type: functional, cell-based; details: Calvaria, dose 1-100 pM; method in brief: as §5
Calvarial osteoblast [13] = test: Induction of osteogenesis in BALB/c mouse calvarial osteoblast cells assessed as increase in type-1 col level at 1 to 100 pM incubated for 48 hrs by Western blot analysis; assay type: functional, cell-based; details: Calvaria, dose 1-100 pM; method in brief: as §5
[14] = Stability in SGF assessed as compound remaining measured upto 6 hrs by RP-UHPLC analysis; assay type: ADME; details: simulated gastric fluid (SGF), read-out: Stability
[15] = Stability in SIF assessed as compound remaining measured upto 6 hrs by RP-UHPLC analysis; assay type: ADME; details: simulated intestinal fluid (SIF), read-out: Stability
[16] = Stability in SPF assessed as compound remaining measured upto 6 hrs by RP-UHPLC analysis; assay type: physicochemical; details: read-out: Stability
[17] = Stability in BALB/c mouse plasma assessed as compound remaining measured upto 6 hrs by RP-UHPLC analysis; assay type: ADME, cell-free; details: read-out: Stability
[18] = Cmax in BALB/c mouse at 5 mg/kg, po measured for 0.83 to 24 hrs by LC-MS/MS analysis; assay type: ADME, organism-based; design: time 0.83-24 hrs, dose 5 mg/kg, route po; details: in vivo
[19] = Tmax in BALB/c mouse at 5 mg/kg, po measured for 0.83 to 24 hrs by LC-MS/MS analysis; assay type: ADME, organism-based; details: in vivo, time 0.83-24 hrs
[20] = AUC (0 to infinity) in BALB/c mouse at 5 mg/kg, po measured for 0.83 to 24 hrs by LC-MS/MS analysis; assay type: ADME, organism-based; design: time upper 24 hrs, dose 5 mg/kg, time lower 0.83 hrs, route po; details: in vivo
[21] = Half life in BALB/c mouse at 5 mg/kg, po measured for 0.83 to 24 hrs by LC-MS/MS analysis; assay type: ADME, organism-based; details: in vivo, time 0.83-24 hrs
[22] = Clearance in BALB/c mouse at 5 mg/kg, po measured for 0.83 to 24 hrs by LC-MS/MS analysis; assay type: ADME, organism-based; details: in vivo, time 0.83-24 hrs
[23] = Volume of distribution in BALB/c mouse at 5 mg/kg, po measured for 0.83 to 24 hrs by LC-MS/MS analysis; assay type: ADME, organism-based; details: in vivo, time 0.83-24 hrs
[24] = MRT in BALB/c mouse at 5 mg/kg, po measured for 0.83 to 24 hrs by LC-MS/MS analysis; assay type: ADME, organism-based; details: in vivo, time 0.83-24 hrs
Mus musculus [25] = test: Induction of osteogenesis in BALB/c mouse model of drill hole defect at femur mid-diaphysis assessed as increase in fracture healing at 1 to 10 mg/kg, po for 12 days by micro-CT analysis; assay type: functional, organism-based; details: dose 1-10 mg/kg, time 12.0 day
Method in brief: (§6)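 Female BALB/c mice, 8–9 weeks, given a drill-hole defect at femur mid-diaphysis under intraperitoneal ketamine (45 mg kg⁻¹)/xylazine (5 mg kg⁻¹); ten per group. Oral dosing at 1, 5 or 10 mg kg⁻¹ began the day after injury for 12 days; PTH 20 μg kg⁻¹ per day as reference. Defect region scanned by μCT for BV/TV, Tb.Th and Tb.N.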

Mus musculus [26] = test: Induction of osteogenesis in BALB/c mouse model of drill hole defect at femur mid-diaphysis assessed as increase in callus formation at 1 to 10 mg/kg, po for 12 days by micro-CT analysis; assay type: functional, organism-based; details: dose 1-10 mg/kg, time 12.0 day; method in brief: as §6
Mus musculus [27] = test: Induction of osteogenesis in BALB/c mouse model of drill hole defect at femur mid-diaphysis assessed as increase in bone volume/tissue volume fraction at 5 to 10 mg/kg, po for 12 days by micro-CT analysis; assay type: functional, organism-based; details: dose 5-10 mg/kg, time 12.0 day; method in brief: as §6
Mus musculus [28] = test: Induction of osteogenesis in BALB/c mouse model of drill hole defect at femur mid-diaphysis assessed as increase in trabecular thickness at 5 to 10 mg/kg, po for 12 days by micro-CT analysis; assay type: functional, organism-based; details: dose 5-10 mg/kg, time 12.0 day; method in brief: as §6
Mus musculus [29] = test: Induction of osteogenesis in BALB/c mouse model of drill hole defect at femur mid-diaphysis assessed as increase in trabecular number at 5 mg/kg, po for 12 days by micro-CT analysis; assay type: functional, organism-based; details: time 12.0 day; method in brief: as §6
Mus musculus [30] = test: Induction of osteogenesis in BALB/c mouse model of drill hole defect at femur mid-diaphysis assessed as increase in calcein binding at fracture site at 5 mg/kg, po for 12 days by confocal microscopy; assay type: functional, organism-based; details: time 12.0 day
Method in brief: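 Femur drill-hole model in female BALB/c mice, oral dosing 1–10 mg kg⁻¹ for 12 days from the day after injury. Calcein 20 mg kg⁻¹ in saline given i.p. 24 h before autopsy; undecalcified drill-hole region embedded in acrylic, 50 μm sections cut, and calcein intensity at the fracture site quantified.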

Mus musculus [31] = test: Induction of osteogenesis in BALB/c mouse model of drill hole defect at femur mid-diaphysis assessed as increase in RUNX2 mRNA level at 5 to 10 mg/kg, po for 12 days by qPCR analysis; assay type: functional, organism-based; details: dose 5-10 mg/kg, time 12.0 day
Mus musculus [32] = test: Induction of osteogenesis in BALB/c mouse model of drill hole defect at femur mid-diaphysis assessed as increase in BMP2 mRNA level at 5 to 10 mg/kg, po for 12 days by qPCR analysis; assay type: functional, organism-based; details: dose 5-10 mg/kg, time 12.0 day
Mus musculus [33] = test: Induction of osteogenesis in BALB/c mouse model of drill hole defect at femur mid-diaphysis assessed as increase in type-1 col mRNA level at 5 to 10 mg/kg, po for 12 days by qPCR analysis; assay type: functional, organism-based; details: dose 5-10 mg/kg, time 12.0 day
Mus musculus [34] = test: Induction of osteogenesis in BALB/c mouse model of drill hole defect at femur mid-diaphysis assessed as increase in extracellular matrix deposition at 1 to 10 mg/kg, po for 12 days by H and E staining based analysis; assay type: functional, organism-based; details: dose 1-10 mg/kg, time 12.0 day
Method in brief: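 Drill-hole femur defect, female BALB/c mice, oral dosing 1–10 mg kg⁻¹ for 12 days. Injury-site tissue fixed 48 h in 4% paraformaldehyde, 48 h in 70% isopropanol, decalcified, paraffin-embedded; 5 μm transverse sections stained with H&E and imaged by bright-field microscopy.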

Calvarial osteoblast [35] = test: Induction of cell proliferation of BALB/c mouse calvarial osteoblast cells at 10 nM incubated for 48 hrs by MTT assay relative to control
Calvarial osteoblast [36] = test: Induction of osteogenesis in BALB/c mouse calvarial osteoblast cells using PNPP as substrate assessed as increase in ALP activity at 0.1 to 10 nM measured after 48 hrs by spectrophotometry; assay type: functional, cell-based; details: Calvaria, dose 0.1-10 nM; method in brief: as §1

## CCCCCC(=O)Nc1nc(-c2ccc(Br)cc2)c(Br)c(-c2cc(OC)c(OC)cc2OC)n1
Calvarial osteoblast [1]
  Activity: Active
Calvarial osteoblast [2]
  Activity: Non-Toxic
Calvarial osteoblast [3]
  Activity: ~32%
Calvarial osteoblast [4]
  Activity: ~31%
[5]
  Activity: ~39%
[6]
  Activity: ~40%
Calvarial osteoblast [7]
  Activity: Active
Calvarial osteoblast [8]
  Activity: Active
Calvarial osteoblast [9]
  Activity: Active
Calvarial osteoblast [10]
  Activity: Active
Calvarial osteoblast [11]
  Activity: Active
Calvarial osteoblast [12]
  Activity: Active
Calvarial osteoblast [13]
  Activity: Active
[14]
  remaining at 6 h: > 50%
[15]
  remaining at 6 h: > 50%
[16]
  remaining at 6 h: > 85%
[17]
  remaining at 6 h: > 85%
[18]
  Cmax: 0.83 ng/mL
[19]
  Tmax: 0.83 h
[20]
  AUC: 6.18006 ng·h/mL
[21]
  half-life: 12.4 h
[22]
  CL: 1964 mL/min/kg
[23]
  Vd: 2113.99 L/kg
[24]
  MRT: 18.1 h
Mus musculus [25]
  Activity: Active
Mus musculus [26]
  Activity: Active
Mus musculus [27]
  Activity: Active
Mus musculus [28]
  Activity: Active
Mus musculus [29]
  Activity: Active
Mus musculus [30]
  Activity: Active
Mus musculus [31]
  Activity: Active
Mus musculus [32]
  Activity: Active
Mus musculus [33]
  Activity: Active
Mus musculus [34]
  Activity: Active
Calvarial osteoblast [35]
  Activity: ~23%

## COc1cc(OC)c(-c2cc(-c3ccc(Cl)cc3)nc(N)n2)cc1OC
Calvarial osteoblast [36]
  Activity: Active
Calvarial osteoblast [2]
  Activity: Non-Toxic

## COc1cc(OC)c(-c2nc(N)nc(-c3ccc(Cl)cc3)c2Cl)cc1OC
Calvarial osteoblast [36]
  Activity: Active
Calvarial osteoblast [2]
  Activity: Non-Toxic
Calvarial osteoblast [4]
  Activity: ~29%
[5]
  Activity: ~26%
